Assay results taken from ChEMBL document CHEMBL1926628, “Febrifugine analogue compounds: synthesis and antimalarial evaluation” (Bioorg Med Chem, 2012).

Key:
[1] = test system: Plasmodium falciparum; experiment: Antimalarial activity against chloroquine-resistant Plasmodium falciparum K1 infected in human A positive erythrocytes assessed as inhibition of [G-3H]-hypoxanthine uptake after 24 hrs by liquid scintillation counting; assay type: functional, organism-based; conditions: K1, 24 h
[2] = test system: Plasmodium berghei; experiment: Antimalarial activity against blood stage of Plasmodium berghei NK65 infected in po dosed rat assessed as inhibition of parasite growth; assay type: functional
Summary of the method: (§1)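 Blood-stage Plasmodium berghei NK65 infection in rodents. Compounds were given by the route stated in each line. ED50 is the dose in mg/kg giving 50% parasite growth inhibition relative to the untreated blank control. Procedure follows earlier reports.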

[3] = test system: Plasmodium falciparum; experiment: Antimalarial activity against chloroquine-resistant Plasmodium falciparum TM6 infected in human A positive erythrocytes assessed as inhibition of [G-3H]-hypoxanthine uptake after 24 hrs by liquid scintillation counting; assay type: functional, organism-based; conditions: TM6, 24 h
[4] = test system: Plasmodium falciparum; experiment: Antimalarial activity against Plasmodium falciparum TM4 infected in human A positive erythrocytes assessed as inhibition of [G-3H]-hypoxanthine uptake after 24 hrs by liquid scintillation counting; assay type: functional, organism-based; conditions: TM4, 24 h
[5] = test system: Plasmodium falciparum; experiment: Antimalarial activity against Plasmodium falciparum PH3 infected in human A positive erythrocytes assessed as inhibition of [G-3H]-hypoxanthine uptake after 24 hrs by liquid scintillation counting; assay type: functional, organism-based; conditions: PH3, 24 h
[6] = test system: Plasmodium falciparum; experiment: Antimalarial activity against chloroquine-sensitive Plasmodium falciparum 3D7 infected in human A positive erythrocytes assessed as inhibition of [G-3H]-hypoxanthine uptake after 24 hrs by liquid scintillation counting; assay type: functional, organism-based; conditions: 3D7, 24 h
[7] = Therapeutic index, ratio of MTD for Sprague-Dawley rat to MCD for blood stage of Plasmodium berghei NK65; conditions: read-out: TI
Summary of the method: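 MCD (minimum clearance dose) comes from rodents infected with blood-stage P. berghei NK65, dosed orally except artesunate, which was given iv. MTD (maximum tolerated dose) comes from Sprague–Dawley rats. Both are in mg/kg. Therapeutic index is MTD divided by MCD.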

[8] = test system: Plasmodium berghei; experiment: Antimalarial activity against blood stage of Plasmodium berghei NK65 infected in po dosed rat assessed as minimum curative dose; assay type: functional
Summary of the method: (§2)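 Rodents infected with blood-stage Plasmodium berghei NK65 were dosed by the route given in each line. Read-out was the minimum clearance dose (MCD), the lowest dose clearing parasites, reported in mg/kg. Method follows earlier reports.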

[9] = test system: Plasmodium falciparum; experiment: Antimalarial activity against Plasmodium falciparum Dd2 infected in human A positive erythrocytes assessed as inhibition of [G-3H]-hypoxanthine uptake after 24 hrs by liquid scintillation counting; assay type: functional, organism-based; conditions: Dd2, 24 h
[10] = test system: Plasmodium falciparum; experiment: Antimalarial activity against chloroquine-resistant Plasmodium falciparum VS/1 infected in human A positive erythrocytes assessed as inhibition of [G-3H]-hypoxanthine uptake after 24 hrs by liquid scintillation counting; assay type: functional; conditions: VS/1, 24 h
[11] = Acute toxicity in po dosed Sprague-Dawley rat assessed as maximum tolerated dose; assay type: organism-based; conditions: in vivo
[12] = species on record: Rattus norvegicus; experiment: Ratio of compound MTD to febrifugine MTD in Sprague-Dawley rat; assay type: ADME, organism-based; conditions: in vivo
[13] = test system: Plasmodium falciparum; experiment: Antimalarial activity against chloroquine-resistant Plasmodium falciparum FVO infected in Aotus monkey assessed as cure rate at 4 mg/kg, po qd for 3 days; assay type: functional
Summary of the method: (§3)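 Aotus monkeys carrying chloroquine-resistant P. falciparum FVO were dosed orally once daily for 3 days at 2, 4, 8 or 16 mg/kg/day. Dosing began the day after parasitemia reached approximately 5,000 organisms per mm³. Cure means parasitemia cleared with no recrudescence. Cure rate is animals cured over total tested.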

[14] = test system: Plasmodium falciparum; experiment: Antimalarial activity against chloroquine-resistant Plasmodium falciparum FVO infected in Aotus monkey assessed as cure rate at 8 mg/kg, po qd for 3 days; assay type: functional; summary of the method: as §3
[15] = test system: Plasmodium falciparum; experiment: Antimalarial activity against chloroquine-resistant Plasmodium falciparum FVO infected in Aotus monkey assessed as cure rate at 16 mg/kg, po qd for 3 days; assay type: functional; summary of the method: as §3
[16] = test system: Plasmodium falciparum; experiment: Antimalarial activity against chloroquine-resistant Plasmodium falciparum FVO infected in Aotus monkey assessed as cure rate at 2 mg/kg, po qd for 3 days; assay type: functional; summary of the method: as §3
[17] = test system: Plasmodium berghei; experiment: Antimalarial activity against blood stage of Plasmodium berghei NK65 infected in iv dosed rat assessed as inhibition of parasite growth; assay type: functional; summary of the method: as §1
[18] = test system: Plasmodium berghei; experiment: Antimalarial activity against blood stage of Plasmodium berghei NK65 infected in iv dosed rat assessed as minimum curative dose; assay type: functional; summary of the method: as §2

SMILES	IC50 [1] [nM]	ED50 [2] [mg/kg]	IC50 [3] [nM]	IC50 [4] [nM]	IC50 [5] [nM]	IC50 [6] [nM]	selectivity ratio [7]	MCD [8] [mg/kg]	IC50 [9] [nM]	IC50 [10] [nM]	MTD [11] [mg/kg]	Ratio [12]	Activity [13] [%]	Activity [14] [%]	Activity [15] [%]	Activity [16] [%]	ED50 [17] [mg/kg]	MCD [18] [mg/kg]
CC(C)O[C@H]1CCN[C@@H]1C(=O)Cn1cnc2cccc(C(F)(F)F)c2c1=O	0.61	0.23	0.31	0.39	0.54	0.36	104	2.4	0.78	0.68	250	–	–	–	–	–	–	–
O=C(Cn1cnc2cccc(C(F)(F)F)c2c1=O)[C@H]1NCC[C@@H]1O	4.7	0.95	2.5	7.4	3.2	2.7	60	6.7	6.3	11.2	400	> 10	–	–	–	–	–	–
O=C(Cn1cnc2cccc(F)c2c1=O)[C@H]1NCC[C@@H]1O	5.9	1.1	3.9	6.2	2.5	5.7	63	6.3	8.1	5.3	400	> 10	–	–	–	–	–	–
CCO[C@H]1CCN[C@@H]1C(=O)Cn1cnc2cccc(F)c2c1=O	0.24	0.31	0.17	0.22	0.18	0.21	132	1.9	0.26	0.25	250	–	67	100	100	50	–	–
O=C(Cn1cnc2ccccc2c1=O)[C@H]1NCC[C@@H]1O	3.9	1.7	3.1	7.9	1.4	2.8	10	9.9	4.5	5.6	100	–	–	–	–	–	–	–
O=C(C[C@@H]1NCCC[C@H]1O)Cn1cnc2ccccc2c1=O [FEBRIFUGINE]	2	2.3	3.1	5.4	–	–	3	12	2.1	4.2	35	–	–	–	–	–	–	–
CCN(CC)CCCC(C)Nc1ccnc2cc(Cl)ccc12 (configuration not stated) [CHLOROQUINE]	–	4.5	–	–	–	–	–	40	–	–	–	–	–	–	–	–	–	–
O=C(Cn1cnc2ccncc2c1=O)[C@H]1NCC[C@@H]1O	2.8	1	3.4	3	1	1.4	47	7.5	2.2	4.1	350	> 10	–	–	–	–	–	–
O=C(Cn1cnc2cccc(C(F)(F)F)c2c1=O)[C@H]1NCC[C@H]1O	24.2	–	25.6	51.9	21.2	19.6	–	–	31.8	36.5	–	–	–	–	–	–	–	–
O=C(Cn1cnc2cccnc2c1=O)[C@H]1NCC[C@@H]1O	3.1	1.2	2.1	4.1	1.1	1.8	63	7.1	2.3	3.6	450	> 10	–	–	–	–	–	–
O=C(Cn1cnc2cccnc2c1=O)[C@H]1NCC[C@H]1O	19.8	–	13.2	32.7	11.4	16.3	–	–	21.9	28.7	–	–	–	–	–	–	–	–
OC(c1cc(C(F)(F)F)nc2c(C(F)(F)F)cccc12)C1CCCCN1 (configuration not stated) [MEFLOQUINE]	–	1.1	–	–	–	–	61	9.9	–	–	–	–	–	–	–	–	–	–
O=C(Cn1cnc2cccc(C(F)(F)F)c2c1=O)[C@@H]1NCC[C@H]1O	4.8	–	2.7	7.3	3.4	2.6	–	–	6.1	11	–	–	–	–	–	–	–	–
O=C(Cn1cnc2cccnc2c1=O)[C@@H]1NCC[C@H]1O	3.3	–	2	4	1	1.9	–	–	2.4	3.7	–	–	–	–	–	–	–	–
CCN(CC)Cc1cc(Nc2ccnc3cc(Cl)ccc23)ccc1O	21.2	–	7.5	15.2	15.9	4.9	–	–	9.1	8.7	–	–	–	–	–	–	–	–
O=C(Cn1cnc2cccnc2c1=O)[C@H]1NCC[C@@H]1OCc1ccccc1	0.24	0.19	0.08	0.33	0.2	0.21	147	1.7	0.17	0.13	250	–	71	80	100	25	–	–
C[C@H]1[C@H](OC(=O)CCC(=O)O)O[C@@H]2O[C@@]3(C)CC[C@H]4[C@H](C)CC[C@@H]1[C@@]24OO3 [ARTESUNATE]	–	–	–	–	–	–	37	–	–	–	–	–	–	–	–	–	0.55	6.8
